Source: PubChem (Johns Hopkins Ion Channel Center)
An excerpt weighted towards active compounds, which were near 3.7% of everything screened.
KCNK9 block = human KCNK9 channel inhibition; HEK293 KCNK9, FluxOR thallium flux fluorescence; stronger effect = lower value; B-score at 10 µM; 1.2% of 310,000 active;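 active = ratio B-score over 3 SD below the library mean, with starting fluorescence within 5 SD of its mean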;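 note: negative B-score means less thallium flux so channel inhibition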
KCNQ1 inh = human KCNQ1 channel inhibition | P51787 | CHO-K1 KCNQ1, FluxOR thallium flux fluorescence; stronger effect = higher value | B-score at 10 µM | 1.3% of 310,000 active | AID 2642;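 active = compounds whose thallium flux B-score, printed positive for inhibition, exceeds three library SD while starting fluorescence stays within three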;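 note: channel opened by potassium depolarization with thallium stimulus after 20 min compound exposure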
Kir21 inh = blocks the mouse Kir2.1 inward-rectifier potassium channel; B-score at 10 µM; P35561; AID 1672; HEK293-Kir2.1, FluxOR thallium flux fluorescence; stronger effect = lower value; 0.85% of 310,000 active;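 active = fluorescence ratio B-score at or below minus 3 SD of library scores, with starting-brightness B-score within 2 SD, cut at about -4.2 in these data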;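 note: channel flux triggered by added potassium and thallium sulfate stimulus; B-score of peak minus minimum fluorescence over baseline after thallium stimulus; more negative B-score means stronger Kir2.1 block with less thallium influx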
KCNK3 block = human KCNK3 channel inhibition, primary screen | O14649 | CHO-KCNK3 thallium flux, FluxOR fluorescence; stronger effect = lower value | B-score at 10 µM | 0.84% of 340,000 active;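 active = B-score under library mean minus 4 SD, starting fluorescence ratio at most library mean plus 5 SD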;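 note: more negative B-score means stronger inhibition of thallium flux through KCNK3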
KCNQ1 pot = potentiators or activators of human KCNQ1 potassium channel; P51787; CHO-K1 KCNQ1, thallium flux FluxOR fluorescence; stronger effect = higher value; B-score at 10 µM; 0.35% of 310,000 active; AID 2648;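 active = fluorescence ratio B-score, a plate-corrected score, at least three library SD, with initial intensity B-score within 5 SD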
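Test system: CHO-K1 cells stably expressing KCNQ1 / Medium: assay buffer / Also added: depolarizing K+/Tl+ stimulus, K2SO4 and Tl2SO4 each 12.5 mM in 5x stock / Incubation: 90 min dye loading and 20 min compound exposure, both at room temperature / Signal: thallium influx via FluxOR fluorescence, kinetic imaging / Evaluation: B score of baseline-normalized fluorescence ratio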
hERG protect = shields human hERG channel from block by proarrhythmic agents; AID 1511; 0.51% of 310,000 active; activation (rescue from dofetilide block), less the hit threshold, % at 10 µM; Q12809; CHO-hERG, FluxOR thallium flux, dofetilide IC70 present;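 active = activation above the mean of controls blocked by dofetilide plus 5 SD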;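 note: thallium influx through hERG after potassium depolarization seen as dye fluorescence rise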
Target sequence (Q12809 whole entry, looked up): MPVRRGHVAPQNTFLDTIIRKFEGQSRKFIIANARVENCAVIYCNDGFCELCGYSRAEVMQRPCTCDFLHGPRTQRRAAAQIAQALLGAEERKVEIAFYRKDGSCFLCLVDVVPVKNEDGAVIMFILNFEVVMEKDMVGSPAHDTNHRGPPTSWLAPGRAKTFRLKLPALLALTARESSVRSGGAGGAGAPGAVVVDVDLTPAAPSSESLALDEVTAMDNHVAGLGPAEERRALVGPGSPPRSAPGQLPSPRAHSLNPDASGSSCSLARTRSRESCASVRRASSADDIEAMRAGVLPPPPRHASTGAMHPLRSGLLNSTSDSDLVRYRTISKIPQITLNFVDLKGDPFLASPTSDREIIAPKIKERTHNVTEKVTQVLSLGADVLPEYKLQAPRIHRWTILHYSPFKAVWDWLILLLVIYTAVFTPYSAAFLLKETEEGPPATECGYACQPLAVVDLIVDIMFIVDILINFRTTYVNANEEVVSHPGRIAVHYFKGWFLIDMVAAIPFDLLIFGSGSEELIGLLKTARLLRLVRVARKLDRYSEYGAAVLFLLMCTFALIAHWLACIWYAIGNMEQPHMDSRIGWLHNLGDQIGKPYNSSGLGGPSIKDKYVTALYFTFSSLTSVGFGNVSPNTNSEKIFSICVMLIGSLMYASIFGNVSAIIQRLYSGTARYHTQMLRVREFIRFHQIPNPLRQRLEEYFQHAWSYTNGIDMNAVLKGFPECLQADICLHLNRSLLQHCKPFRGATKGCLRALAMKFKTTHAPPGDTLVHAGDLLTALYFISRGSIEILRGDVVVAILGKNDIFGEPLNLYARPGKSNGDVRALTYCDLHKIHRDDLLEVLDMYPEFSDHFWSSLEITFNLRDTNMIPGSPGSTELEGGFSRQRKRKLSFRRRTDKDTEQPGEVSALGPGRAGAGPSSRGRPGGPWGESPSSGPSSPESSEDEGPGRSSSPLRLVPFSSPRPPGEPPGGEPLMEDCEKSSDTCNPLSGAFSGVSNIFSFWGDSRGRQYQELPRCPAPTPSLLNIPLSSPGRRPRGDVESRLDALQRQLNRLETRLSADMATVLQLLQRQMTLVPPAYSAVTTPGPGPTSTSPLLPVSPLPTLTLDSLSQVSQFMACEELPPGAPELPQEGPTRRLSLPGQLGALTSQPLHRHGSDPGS
KCNK9 inh conf = human KCNK9 inhibitor confirmation; AID 492992; HEK293 KCNK9 cells, FluxOR thallium flux fluorescence; shares compounds with KCNK9 block; 43% of 4,900 active; inhibition, % at 10 µM;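 active = thallium signal inhibited by more than 5 SD of the compound-free buffer control wells, on both duplicate plates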
Kir2-1 spec = tests whether KCNK9 modulators also affect mouse Kir2.1; Kir2.1 cells, FluxOR thallium flux fluorescence; 4% of 4,900 active; shares compounds with KCNK9 block; inhibition, % at 10 µM;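 active = thallium signal drop more than 5 SD beyond the mean of the no-compound control wells, seen in both duplicate plates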;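 note: signal is fluorescence rise after thallium addition divided by baseline fluorescence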
HEK293 Tl ctr = second counter-screen for KCNK9 modulators: effect in non-induced cells | shares compounds with KCNK9 block | non-induced KCNK9-HEK293, FluxOR thallium flux | inhibition, % at 10 µM | 40% of 4,900 active | AID 492997;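 active = thallium signal drop beyond 5 SD of the untreated control mean, on both duplicate plates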
Of the large screens only hits and unclear results are named; the others gave an inactive call (follow-up assays come after a bar, where shown).

Cc1c(N2C(=O)/C(=C/c3ccccc3)SC2=S)c(=O)n(-c2ccccc2)n1C	none | KCNK9 inh conf inactive | Kir2-1 spec inactive | HEK293 Tl ctr inactive
c1ccc2c(NCC3CCCO3)nc(N3CCOCC3)nc2c1 (stereo unspecified)	none
CCN(CC)c1ccc(/C=N/N2CCN(Cc3ccc(C)cc3C)CC2)c(O)c1	none | KCNK9 inh conf inactive | Kir2-1 spec inactive | HEK293 Tl ctr inactive
COc1ccc(OCCSc2nnc(C)n2-c2ccccc2)cc1	none | KCNK9 inh conf inactive | Kir2-1 spec inactive | HEK293 Tl ctr inactive
CN(c1ccc(OCc2nnc(-c3ccccc3)o2)cc1)S(=O)(=O)c1ccccc1	none
Cn1nnnc1Sc1ncnc2scc(-c3ccc(-c4ccccc4)cc3)c12	none (no result: KCNK9 block, KCNQ1 inh, Kir21 inh, KCNQ1 pot, hERG protect)
Cc1cc(-c2nnc(SCC(=O)Nc3ccccc3)n2C)no1	none
COc1ccc(NC(=O)COc2ccccc2F)cc1S(=O)(=O)N1CCCCC1	KCNK9 block -9.6 | KCNK9 inh conf inactive | Kir2-1 spec inactive | HEK293 Tl ctr inactive
S=c1nc(C2COc3ccccc3O2)[nH][nH]1 (stereo unspecified)	none | KCNK9 inh conf inactive | Kir2-1 spec inactive | HEK293 Tl ctr inactive
CCOC(=O)C1CCN(S(=O)(=O)c2ccc(OCC(=O)OC)cc2)CC1	none
Cc1[nH][nH]c(=O)c1C(c1c(C)[nH][nH]c1=O)c1cn(Cc2ccccc2Cl)c2ccccc12	none | KCNK9 inh conf inactive | Kir2-1 spec inactive | HEK293 Tl ctr inactive
O=C(c1cccnc1)C1CCCN(Cc2nc(Cc3ccccc3F)no2)C1 (stereo unspecified)	none
Cc1cc(C)n(-c2nnc(C)n2/N=C/c2cc(Br)ccc2OCc2ccccc2)n1	KCNK9 block -8.65 | KCNK9 inh conf 41.0% | Kir2-1 spec inactive | HEK293 Tl ctr inactive
Cc1ccc(NC(=O)Cn2cc(C(F)(F)F)cc(Cl)c2=O)cc1S(=O)(=O)N1CCCCC1	none
COc1ccc(OC)c(NC(=O)c2cc(OC(C)=O)cc(C(=O)Nc3cc(OC)ccc3OC)c2)c1	KCNK9 block -9.5 | KCNK9 inh conf 49% | Kir2-1 spec inactive | HEK293 Tl ctr inactive
COc1ccc(S(=O)(=O)N2CCC(C(=O)NC3CCCCC3)CC2)cc1C	none
CC(=O)Nc1ccc(NC(=O)COC(=O)c2cnccn2)cc1	none
CCC(C)c1ccc(NC(=O)COc2c(F)c(F)c(C(F)(F)F)c(F)c2F)cc1 (stereo unspecified)	none | KCNK9 inh conf inactive | Kir2-1 spec inactive | HEK293 Tl ctr inactive
Brc1ccc(-c2noc(COc3ccc4c(c3)CCC4)n2)o1	none | KCNK9 inh conf inactive | Kir2-1 spec inactive | HEK293 Tl ctr inactive
CCOC(=O)c1ccc(N/C(=N\S(=O)(=O)c2ccccc2C)c2ccccc2)cc1	KCNK9 block -8.4 | KCNK9 inh conf 39% | Kir2-1 spec inactive | HEK293 Tl ctr 28%
COc1ccc(OC)c(NC(=O)C(Sc2ccccc2)c2ccccc2)c1 (stereo unspecified)	KCNK9 block -10.9 | KCNK9 inh conf 57.5% | Kir2-1 spec inactive | HEK293 Tl ctr 45.5%
CC1CCCN(C(=O)c2ccc3ncsc3c2)C1 (stereo unspecified)	none (no result: KCNK9 block, KCNQ1 inh, Kir21 inh, KCNQ1 pot, hERG protect)
Cc1ccc(N2C(=O)CSC2c2ccc3c(c2)OCO3)cc1 (stereo unspecified)	none
CCSC1=C(C#N)C(c2ccc(C)o2)CC(=O)N1 (stereo unspecified)	none
COc1ccc(CC(=O)N2CCc3cc(OC)c(OC)cc3C2O)cc1OC (stereo unspecified)	none
O=C(c1ccc(Br)cc1)N1CCC2(CC1)NCCc1[nH]cnc12	none
Cc1ccc(Cc2nnc3n(-c4ccccc4)nc(C(=O)c4ccccc4)n3c2=O)cc1	none | KCNK9 inh conf inactive | Kir2-1 spec inactive | HEK293 Tl ctr inactive
OCCN1CCN(C2Cc3cc(Cl)ccc3Sc3ccc(Cl)cc32)CC1 (stereo unspecified) (tested in a mixture with another compound)	KCNK9 block -8.6, KCNQ1 inh 7 | KCNK9 inh conf inactive | Kir2-1 spec inactive | HEK293 Tl ctr inactive
Oc1nc(Nc2cccc(Cl)c2)sc1/C=C1\C=Nc2ccccc21	none
CCOC(=O)C1CCN(C(=O)c2sccc2Cl)CC1	none
COc1ccc2c(c1)OC[C@H]1[C@H]2N2C(=O)c3cc(F)ccc3NC(=O)[C@@]2(C)[C@H]1c1ccccc1	none (no result: KCNK9 block, KCNQ1 inh, Kir21 inh, KCNQ1 pot, hERG protect)
Cc1ccc(-n2c(C)nc3c(cnn3-c3ccc(C)c(C)c3)c2=O)cc1C	none | KCNK9 inh conf inactive | Kir2-1 spec inactive | HEK293 Tl ctr inactive
CC(C)[C@H](NC(=O)c1ccccc1Cl)C(=O)Nc1nc(-c2ccccn2)cs1	KCNK9 block -9.31 | KCNK9 inh conf 42.5% | Kir2-1 spec inactive | HEK293 Tl ctr 34.0%
Cc1ccc(NC(=O)c2ccc3ncsc3c2)cc1S(=O)(=O)N(C)C	none (no result: KCNK3 block)
CN(C(=O)COC(=O)c1cc(NS(=O)(=O)c2cc([N+](=O)[O-])ccc2Cl)ccc1O)C1CCCCC1	none
O=C(NC1=NCCS1)c1ccc(Cl)c(S(=O)(=O)N2CCOCC2)c1	none
CCOC(=O)C1=C(C)N(C)C(=S)N(C)C1c1ccc(OC)cc1 (stereo unspecified)	none
COC(=O)c1cc(Cn2nc(C(=O)O)c3ccccc3c2=O)oc1C	none
Cc1cc(C(=O)NCC(c2ccco2)N2CCCC2)c2ccccc2n1 (stereo unspecified)	none (no result: KCNK9 block, KCNQ1 inh, Kir21 inh, KCNQ1 pot, hERG protect)
CCCCN1Cc2cc(C(=O)c3cc(F)ccc3O)cnc2NC1=O	none
CC(C)[C@@H]1CC[C@@H](C)C[C@H]1OC(=O)C[n+]1cc(-c2ccc(Cl)cc2)n2c1CCCCC2	KCNK9 block -13, Kir21 inh -8.1 | KCNK9 inh conf 60% | Kir2-1 spec 70% | HEK293 Tl ctr inactive
CCCOc1ccccc1N/C(=N/c1nc(C)cc(C)n1)NC(=O)COc1ccc(OC)cc1	KCNK9 block -27, KCNQ1 inh 10 | KCNK9 inh conf 77% | Kir2-1 spec inactive | HEK293 Tl ctr 41%
O=C(N[C@H]1CCC(=O)N(CCSc2ccc(Br)cc2)CC1)OCc1ccccc1	none (no result: KCNK9 block, KCNQ1 inh, Kir21 inh, KCNQ1 pot, hERG protect)
CCN1C[C@@H]2[C@@H]3C(=O)N(Cc4ccccc4)C(=O)[C@@H]3[C@](C)(C1=O)N2C(=O)c1ccc(C(F)(F)F)cc1	none (no result: KCNK9 block, KCNQ1 inh, Kir21 inh, KCNQ1 pot, hERG protect)
O=C(NNC(=S)Nc1cccc(C(F)(F)F)c1)c1ccc(Cl)cc1Cl	KCNQ1 inh 8 | KCNK9 inh conf inactive | Kir2-1 spec inactive | HEK293 Tl ctr inactive
